Legend:
Mus musculus [1] = experiment: Antinociceptive activity in Swiss mouse assessed as inhibition of acetic acid-induced writhing response at 25 mg/kg, po dose administered 1 hr before acetic acid challenge measured for 30 mins; type: functional
How it was run: (§1)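 Swiss mice (25–35 g, either sex), fasted overnight, received compound orally in 0.5% methylcellulose or vehicle, with 8–10 per group. Testing started at 100 mg/kg with successive twofold dose reductions. Writhes were counted for 30 min after acetic acid injection. Percent inhibition of the writhing response was calculated versus vehicle controls (Student's t-test).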

Rattus norvegicus [2] = experiment: Antiinflammatory activity against carrageenan-induced paw edema in Wistar rat at 25 mg/kg, po dose administered 1 hr before carrageenan challenge assessed after 3 hrs; type: functional
How it was run: (§2)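 Wistar rats (250–300 g, either sex), fasted overnight, dosed by oral gavage with the compound suspended in 0.5% methylcellulose. Controls received vehicle alone, with 8–10 animals per group. Dosing started at 100 mg/kg and was halved stepwise. Carrageenan (1%, 0.1 mL) was injected subplantar 1 h post-dose. Paw volume was measured by plethysmometer immediately and at 3 h, and % inhibition of swelling was calculated versus controls (Student's t-test).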

Mus musculus [3] = experiment: Sedative activity in Swiss mouse assessed as inhibition of spontaneous locomotor activity at 100 mg/kg, po dose measured for every 5 mins during 60 to 90 mins; type: organism-based; parameters: dose 100 mg/kg, route oral
How it was run: (§3)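 Fasted Swiss mice (25–35 g, either sex) were given compound orally in 0.5% methylcellulose or vehicle. Each mouse was placed alone in a photobeam-type activity cage, with counts recorded every 5 min for 90 min. Pulses from the final 30 min were scored, with testing run 9:00–13:00. Percent inhibition was calculated versus controls (Student's t-test).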

Mus musculus [4] = experiment: Antinociceptive activity in Swiss mouse assessed as inhibition of acetic acid-induced writhing response at 50 mg/kg, po dose administered 1 hr before acetic acid challenge measured for 30 mins; type: functional; how it was run: as §1
Mus musculus [5] = experiment: Antinociceptive activity in Swiss mouse assessed as inhibition of acetic acid-induced writhing response at 100 mg/kg, po dose administered 1 hr before acetic acid challenge measured for 30 mins; type: functional; how it was run: as §1
Rattus norvegicus [6] = experiment: Antiinflammatory activity against carrageenan-induced paw edema in Wistar rat at 100 mg/kg, po dose administered 1 hr before carrageenan challenge assessed after 3 hrs; type: functional; how it was run: as §2
Rattus norvegicus [7] = experiment: Antiinflammatory activity against carrageenan-induced paw edema in Wistar rat at 50 mg/kg, po dose administered 1 hr before carrageenan challenge assessed after 3 hrs; type: functional; how it was run: as §2
Rattus norvegicus [8] = experiment: Antiinflammatory activity against carrageenan-induced paw edema in Wistar rat at 12.5 mg/kg, po dose administered 1 hr before carrageenan challenge assessed after 3 hrs; type: functional; how it was run: as §2
Rattus norvegicus [9] = experiment: Antiinflammatory activity against carrageenan-induced paw edema in Wistar rat at 3.12 mg/kg, po dose administered 1 hr before carrageenan challenge assessed after 3 hrs; type: functional
Rattus norvegicus [10] = experiment: Antiinflammatory activity against carrageenan-induced paw edema in Wistar rat at 6.25 mg/kg, po dose administered 1 hr before carrageenan challenge assessed after 3 hrs; type: functional; how it was run: as §2
Mus musculus [11] = experiment: Antinociceptive activity in Swiss mouse assessed as inhibition of acetic acid-induced writhing response at 12.5 mg/kg, po dose administered 1 hr before acetic acid challenge measured for 30 mins; type: functional; how it was run: as §1
Mus musculus [12] = experiment: Sedative activity in Swiss mouse assessed as inhibition on spontaneous locomotor activity at 25 mg/kg, po measured for every 5 mins during 60 to 90 mins; type: functional, organism-based; parameters: dose 25 mg/kg, route oral; how it was run: as §3
Mus musculus [13] = experiment: Sedative activity in Swiss mouse assessed as inhibition on spontaneous locomotor activity at 12.5 mg/kg, po dose measured for every 5 mins during 60 to 90 mins; type: ADME, organism-based; parameters: dose 12.5 mg/kg, route oral; how it was run: as §3
Rattus norvegicus [14] = experiment: Acute gastrolesivity in Wistar rat assessed as appearance of gastric lesions at 200 mg/kg, po after 5 hrs; type: toxicity, organism-based, Stomach; parameters: dose 200 mg/kg, route oral; settings: in vivo
How it was run: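 Wistar rats (250–300 g, either sex), fasted overnight, given the compound orally at 200 mg kg-1 as a suspension in 0.5% methylcellulose by gavage (1 mL/100 g); 8 rats per compound. Stomachs were fixed in 2% formalin, opened along the greater curvature, and examined under a stereomicroscope by a blinded observer. The result is the number of rats with gastric damage over the number treated.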

Rattus norvegicus [15] = experiment: Antiinflammatory activity against carrageenan-induced paw edema in Wistar rat at 200 mg/kg, po dose administered 1 hr before carrageenan challenge assessed after 3 hrs; type: functional
Mus musculus [16] = experiment: Antinociceptive activity in Swiss mouse assessed as inhibition of acetic acid-induced writhing response at 200 mg/kg, po dose administered 1 hr before acetic acid challenge measured for 30 mins; type: functional

SMILES | inhibition in vivo at 25 mg/kg (Mus musculus [1]) | inhibition at 100 mg/kg (Mus musculus [3]) | inhibition in vivo at 50 mg/kg (Mus musculus [4]) | inhibition in vivo at 100 mg/kg (Mus musculus [5]) | inhibition in vivo at 100 mg/kg (Rattus norvegicus [6]) | inhibition in vivo at 50 mg/kg (Rattus norvegicus [7]) | further results
CCN(CC)C(=O)c1c(N(C)CC)c2cccnc2n2c(C(C)C)nnc12 | 17% | 53% | 59% | 81% | 71% | 67% | inhibition in vivo at 25 mg/kg (Rattus norvegicus [2]): 65%; inhibition in vivo at 12.5 mg/kg (Rattus norvegicus [8]): 51%; inhibition in vivo at 3.12 mg/kg (Rattus norvegicus [9]): 0%; inhibition in vivo at 6.25 mg/kg (Rattus norvegicus [10]): 42%
CC(C)c1nnc2c(C(=O)N3CCCC3)c(N3CCN(C)CC3)c3cccnc3n12 | – | – | – | 100% | 0% | – | –
CCN(CC)C(=O)c1c(NC(C)C)c2cccnc2n2c(C(C)C)nnc12 | 33% | 98% | 54% | 83% | 81% | 75% | inhibition in vivo at 12.5 mg/kg (Mus musculus [11]): 0%; inhibition in vivo at 25 mg/kg (Rattus norvegicus [2]): 75%; inhibition at 25 mg/kg (Mus musculus [12]): 26%; inhibition at 12.5 mg/kg (Mus musculus [13]): 0%; inhibition in vivo at 12.5 mg/kg (Rattus norvegicus [8]): 68%; inhibition in vivo at 6.25 mg/kg (Rattus norvegicus [10]): 15%
CCN(CC)C(=O)c1c(NCC(C)C)c2cccnc2n2c(C(C)C)nnc12 | – | 15% | 33% | 100% | 70% | 66% | Activity (Rattus norvegicus [14]): Non-toxic; inhibition in vivo at 25 mg/kg (Rattus norvegicus [2]): 61%; inhibition in vivo at 200 mg/kg (Rattus norvegicus [15]): 74%; inhibition in vivo at 12.5 mg/kg (Rattus norvegicus [8]): 50%; inhibition in vivo at 200 mg/kg (Mus musculus [16]): 100%; inhibition in vivo at 3.12 mg/kg (Rattus norvegicus [9]): 18%; inhibition in vivo at 6.25 mg/kg (Rattus norvegicus [10]): 27%
CCN(CC)C(=O)c1c(N2CCN(C)CC2)c2cccnc2n2cnnc12 | – | – | – | 14% | 0% | – | –
CC(C)CNc1c(C(=O)N2CCCC2)c2nnc(C(C)C)n2c2ncccc12 | 29% | 5% | 64% | 60% | 0% | – | –
CCOC(=O)N1CCN(c2c(C(=O)N(CC)CC)c3nnc(C(C)C)n3c3ncccc23)CC1 | 53% | 83% | 75% | 100% | 0% | – | inhibition in vivo at 12.5 mg/kg (Mus musculus [11]): 29%; inhibition at 25 mg/kg (Mus musculus [12]): 96%
CCN(CC)C(=O)c1c(NN2CCN(C)CC2)c2cccnc2n2c(C(C)C)nnc12 | – | – | – | 17% | 0% | – | –
CCN(CC)C(=O)c1c(NCC(OC)OC)c2cccnc2n2c(C(C)C)nnc12 | – | 0% | 8% | 47% | 0% | – | –
CCNC(=O)c1c(N2CCN(C)CC2)c2cccnc2n2c(C(C)C)nnc12 | – | 80% | 24% | 79% | 0% | – | –
CCN(CC)C(=O)c1c(OC2CCN(C)CC2)c2cccnc2n2c(C(C)C)nnc12 | – | 65% | 35% | 87% | 18% | – | –
CCNc1c(C(=O)N(CC)CC)c2nnc(C(C)C)n2c2ccccc12 | 12% | 39% | 43% | 91% | 42% | 43% | inhibition in vivo at 25 mg/kg (Rattus norvegicus [2]): 24%; inhibition in vivo at 12.5 mg/kg (Rattus norvegicus [8]): 6%
CCN(CC)C(=O)c1c(NCC(C)C)c2ccccc2n2c(C(C)C)nnc12 | – | 14% | 29% | 88% | 0% | – | –
CCCCOc1c(C(=O)N(CC)CC)c2nnc(C(C)C)n2c2ncccc12 | – | 76% | 14% | 40% | 3% | – | –
CCN(CC)C(=O)c1c(OC(C)C)c2cccnc2n2c(C(C)C)nnc12 | – | – | – | 11% | 24% | 0% | –
CCN(CC)C(=O)c1c(OCC(C)C)c2cccnc2n2c(C(C)C)nnc12 | – | – | – | 26% | 0% | – | –
CCN(CC)C(=O)c1c(N2CCN(C)CC2)c2ccccc2n2c(C(C)C)nnc12 | 77% | 54% | 100% | 100% | 34% | 0% | inhibition in vivo at 12.5 mg/kg (Mus musculus [11]): 14%; inhibition at 25 mg/kg (Mus musculus [12]): 21%
CCN(CC)C(=O)c1c(N2CCN(C)CC2)c2ccccc2n2cnnc12 | 28% | 0% | 58% | 55% | 0% | – | –
CCOc1c(C(=O)N(CC)CC)c2nnc(C(C)C)n2c2ncccc12 | – | – | – | 22% | 10% | – | –
CCN(CC)C(=O)c1c(N2CCN(C)CC2)c2cccnc2n2c(-c3ccccc3)nnc12 | 15% | 72% | 62% | 100% | 0% | – | –
CCc1nnc2c(C(=O)N(CC)CC)c(NCCC(C)C)c3cccnc3n12 | 15% | 95% | 75% | 98% | 41% | 41% | inhibition in vivo at 25 mg/kg (Rattus norvegicus [2]): 43%; inhibition in vivo at 12.5 mg/kg (Rattus norvegicus [8]): 29%; inhibition in vivo at 6.25 mg/kg (Rattus norvegicus [10]): 0%
CCN(CC)C(=O)c1c(OC2CCN(C)CC2)c2cccnc2n2cnnc12 | – | 55% | 20% | 45% | 0% | – | –

Reference: ChEMBL document CHEMBL1140964, “1,8-Naphthyridines VII. New substituted 5-amino[1,2,4]triazolo[4,3-a][1,8]naphthyridine-6-carboxamides and their isosteric analogues, exhibiting notable anti-inflammatory and/or analgesic activities, but no acute gastrolesivity” (Eur J Med Chem, 2008)
